Laboratory results as given in ChEMBL document CHEMBL1135915, “Structure-activity relationships in 1,4-benzodioxan-related compounds. 7. Selectivity of 4-phenylchroman analogues for alpha(1)-adrenoreceptor subtypes” (J Med Chem, 2002).

Tests used:
[1] = biological target: T1, Alpha-1A adrenergic receptor (Rattus norvegicus, UniProt P43140); experiment: Antagonistic affinity tested against isolated Rat Prostatic Vas Deferens Alpha-1A adrenergic receptor; format: functional, tissue-based; conditions: read-out: pA2 (converted)
T1 sequence (P43140 whole entry): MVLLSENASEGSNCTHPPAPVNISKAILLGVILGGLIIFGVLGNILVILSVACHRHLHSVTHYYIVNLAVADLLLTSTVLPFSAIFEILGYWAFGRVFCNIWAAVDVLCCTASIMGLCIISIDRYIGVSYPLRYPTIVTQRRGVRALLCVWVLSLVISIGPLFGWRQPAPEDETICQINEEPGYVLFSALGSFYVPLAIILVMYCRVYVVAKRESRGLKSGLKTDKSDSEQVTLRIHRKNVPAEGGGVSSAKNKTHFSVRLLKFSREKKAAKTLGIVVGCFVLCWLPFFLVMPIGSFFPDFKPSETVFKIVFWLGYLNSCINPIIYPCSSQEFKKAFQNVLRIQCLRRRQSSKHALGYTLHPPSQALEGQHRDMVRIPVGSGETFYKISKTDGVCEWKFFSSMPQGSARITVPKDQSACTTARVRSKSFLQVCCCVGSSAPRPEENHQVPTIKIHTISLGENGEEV

[2] = biological target: T2, Alpha-1D adrenergic receptor (Rattus norvegicus, UniProt P23944); experiment: Antagonistic affinity tested against isolated Rat Thoracic Aorta Alpha-1D adrenergic receptor; format: functional, tissue-based; conditions: read-out: pA2 (converted)
T2 sequence (P23944 whole entry): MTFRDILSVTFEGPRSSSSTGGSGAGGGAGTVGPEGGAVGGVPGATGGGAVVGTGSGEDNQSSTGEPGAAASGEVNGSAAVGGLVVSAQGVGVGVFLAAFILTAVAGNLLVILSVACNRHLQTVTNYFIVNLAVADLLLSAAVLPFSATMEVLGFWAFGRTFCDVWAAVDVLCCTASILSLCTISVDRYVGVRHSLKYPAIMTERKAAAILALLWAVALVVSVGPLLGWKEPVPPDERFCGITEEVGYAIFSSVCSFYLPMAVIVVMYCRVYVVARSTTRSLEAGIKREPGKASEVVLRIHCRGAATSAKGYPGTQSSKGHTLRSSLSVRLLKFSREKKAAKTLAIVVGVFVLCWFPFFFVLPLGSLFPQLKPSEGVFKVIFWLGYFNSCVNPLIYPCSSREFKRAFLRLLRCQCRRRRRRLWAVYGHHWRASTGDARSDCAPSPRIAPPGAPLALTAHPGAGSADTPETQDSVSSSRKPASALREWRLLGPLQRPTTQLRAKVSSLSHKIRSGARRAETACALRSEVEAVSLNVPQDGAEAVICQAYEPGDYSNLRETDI

[3] = biological target: T1, Alpha-1A adrenergic receptor; experiment: Antagonistic affinity tested against isolated Rat Prostate Alpha-1A adrenergic receptor; format: functional; conditions: read-out: pA2 (converted)
Outline: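 Prostate strips from male Wistar rats (275-300 g), 2 g tension in modified Krebs at 37 °C, 95% O2/5% CO2, pH 7.4, primed with 1.0 µM (-)-noradrenaline. After 90 min wash, a cumulative noradrenaline curve was run, then a second after 30 min antagonist equilibration. Single antagonist concentration in the range 0.01-1 µM; pKB by van Rossum.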

[4] = biological target: T3, Alpha-1B adrenergic receptor (Rattus norvegicus, UniProt P15823); experiment: Antagonistic affinity tested against isolated Rat Spleen Alpha-1B adrenergic receptor; format: functional; conditions: read-out: pA2 (converted)
T3 sequence (P15823 whole entry): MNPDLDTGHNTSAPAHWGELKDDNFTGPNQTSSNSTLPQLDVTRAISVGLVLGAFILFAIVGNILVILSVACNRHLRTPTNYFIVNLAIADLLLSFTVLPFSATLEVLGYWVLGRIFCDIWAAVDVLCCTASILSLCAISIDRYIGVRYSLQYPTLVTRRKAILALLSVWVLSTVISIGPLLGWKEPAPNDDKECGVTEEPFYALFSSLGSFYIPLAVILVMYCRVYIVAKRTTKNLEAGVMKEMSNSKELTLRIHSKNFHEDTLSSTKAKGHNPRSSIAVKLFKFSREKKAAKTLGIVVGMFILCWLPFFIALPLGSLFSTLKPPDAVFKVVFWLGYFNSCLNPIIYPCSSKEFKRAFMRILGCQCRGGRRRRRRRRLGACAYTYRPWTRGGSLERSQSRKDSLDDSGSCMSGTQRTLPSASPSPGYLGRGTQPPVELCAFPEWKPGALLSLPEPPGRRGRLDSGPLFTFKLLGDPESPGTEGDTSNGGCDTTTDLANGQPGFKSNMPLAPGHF
Outline: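 Rat spleen strips, 1 g resting tension, in Krebs with 4.0 µM propranolol and 0.01 mM K2EDTA, equilibrated 2 h. Cumulative isometric (-)-phenylephrine curves at 30 min intervals; the second served as control.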

[5] = biological target: T4, Alpha-1B adrenergic receptor (Homo sapiens, UniProt P35368); experiment: Affinity constant on CHO cells expressing Human recombinant Alpha-1B adrenergic receptor; format: cell-based
T4 sequence (P35368 whole entry): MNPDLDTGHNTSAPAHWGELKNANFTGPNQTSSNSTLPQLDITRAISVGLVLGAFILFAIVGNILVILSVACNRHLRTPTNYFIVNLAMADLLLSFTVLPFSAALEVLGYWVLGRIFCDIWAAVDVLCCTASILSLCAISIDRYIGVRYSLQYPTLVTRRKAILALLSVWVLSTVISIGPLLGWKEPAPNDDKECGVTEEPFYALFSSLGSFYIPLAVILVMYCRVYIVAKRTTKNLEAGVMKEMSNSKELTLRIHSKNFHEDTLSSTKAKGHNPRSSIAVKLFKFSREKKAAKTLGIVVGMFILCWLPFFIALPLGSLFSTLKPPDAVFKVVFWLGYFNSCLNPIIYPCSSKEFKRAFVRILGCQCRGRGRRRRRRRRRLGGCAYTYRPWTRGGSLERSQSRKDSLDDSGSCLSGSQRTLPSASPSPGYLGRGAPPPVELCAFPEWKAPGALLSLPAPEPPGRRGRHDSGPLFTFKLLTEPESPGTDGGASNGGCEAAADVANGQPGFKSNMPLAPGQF

[6] = biological target: T5, Alpha-1D adrenergic receptor (Homo sapiens, UniProt P25100); experiment: Affinity constant on CHO cells expressing Human recombinant Alpha-1D adrenergic receptor; format: cell-based
T5 sequence (P25100 whole entry): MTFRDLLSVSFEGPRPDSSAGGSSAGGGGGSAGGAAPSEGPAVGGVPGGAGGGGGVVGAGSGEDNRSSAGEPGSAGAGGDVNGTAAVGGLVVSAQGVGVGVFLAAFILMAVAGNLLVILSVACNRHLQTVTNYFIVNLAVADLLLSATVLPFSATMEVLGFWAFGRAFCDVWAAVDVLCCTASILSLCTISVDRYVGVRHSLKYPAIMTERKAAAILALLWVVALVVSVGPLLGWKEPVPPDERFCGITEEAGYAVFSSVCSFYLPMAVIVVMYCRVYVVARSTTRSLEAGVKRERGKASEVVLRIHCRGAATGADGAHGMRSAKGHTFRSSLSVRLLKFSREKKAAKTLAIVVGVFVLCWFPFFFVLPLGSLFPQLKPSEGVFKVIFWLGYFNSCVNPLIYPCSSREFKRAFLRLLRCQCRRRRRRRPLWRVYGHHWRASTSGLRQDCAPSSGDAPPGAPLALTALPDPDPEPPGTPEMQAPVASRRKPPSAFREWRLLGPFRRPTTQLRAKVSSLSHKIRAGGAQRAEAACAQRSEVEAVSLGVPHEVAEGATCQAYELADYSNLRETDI

[7] = biological target: T6, Alpha-1A adrenergic receptor (Homo sapiens, UniProt P35348); experiment: Affinity constant on CHO cells expressing Human recombinant Alpha-1A adrenergic receptor; format: cell-based
T6 sequence (P35348 whole entry): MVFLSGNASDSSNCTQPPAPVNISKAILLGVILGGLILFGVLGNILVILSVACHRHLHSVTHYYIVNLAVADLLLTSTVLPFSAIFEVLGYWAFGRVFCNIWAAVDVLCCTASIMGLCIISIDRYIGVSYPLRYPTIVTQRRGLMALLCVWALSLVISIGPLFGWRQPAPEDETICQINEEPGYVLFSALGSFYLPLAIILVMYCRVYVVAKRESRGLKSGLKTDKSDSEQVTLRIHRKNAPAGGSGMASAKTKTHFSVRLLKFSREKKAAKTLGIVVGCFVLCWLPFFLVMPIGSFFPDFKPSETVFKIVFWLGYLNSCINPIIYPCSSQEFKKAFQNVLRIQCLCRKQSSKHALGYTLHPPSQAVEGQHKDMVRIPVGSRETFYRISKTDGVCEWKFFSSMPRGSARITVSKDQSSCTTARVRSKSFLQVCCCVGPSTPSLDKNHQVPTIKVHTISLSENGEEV

[8] = biological target: T7, 5-hydroxytryptamine receptor 1A (Homo sapiens, UniProt P08908); experiment: Affinity constant on HeLa cells expressing Human recombinant 5-hydroxytryptamine receptor 1A
T7 sequence (P08908 whole entry): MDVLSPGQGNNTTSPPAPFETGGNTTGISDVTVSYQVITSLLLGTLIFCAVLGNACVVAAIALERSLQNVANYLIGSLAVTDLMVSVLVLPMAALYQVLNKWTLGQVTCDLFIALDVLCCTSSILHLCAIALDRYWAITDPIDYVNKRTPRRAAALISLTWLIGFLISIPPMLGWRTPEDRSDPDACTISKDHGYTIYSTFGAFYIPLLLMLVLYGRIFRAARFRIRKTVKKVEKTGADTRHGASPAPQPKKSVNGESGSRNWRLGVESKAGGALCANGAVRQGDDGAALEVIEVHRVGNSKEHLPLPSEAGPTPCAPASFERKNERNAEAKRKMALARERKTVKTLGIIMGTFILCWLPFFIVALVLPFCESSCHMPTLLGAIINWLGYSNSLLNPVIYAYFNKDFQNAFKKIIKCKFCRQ

Row | Compound | Kb [1] [nM] | Kb [2] [nM] | Kb [3] [nM] | Kb [4] [nM] | Ki [5] [nM] | Ki [6] [nM] | Ki [7] [nM] | Ki [8] [nM]
1 | COc1cccc(OC)c1OCCNCC1COc2ccccc2O1 (stereo not drawn) | 0.309 | 1.58 | 0.537 | – | – | – | – | –
2 | COc1cccc(OC)c1OCCNC[C@@H]1Oc2ccccc2O[C@H]1c1ccccc1 | 5.75 | 32.4 | 5.89 | 2510 | – | – | – | –
3 | COc1cccc(OC)c1OCCNC[C@H]1C[C@H](c2ccccc2)c2ccccc2S1 | 209 | 61.7 | 107 | 302 | 27.5 | 22.9 | 2.34 | 10.2
4 | COc1cccc(OC)c1OCCNCC1CC(c2ccccc2)c2ccccc2C1=O (stereo not drawn) | 0.447 | 2 | 0.347 | 26.3 | 1.23 | 0.182 | 0.251 | 11
5 | COc1ccccc1N1CCN(CCN2C(=O)CC3(CCCC3)CC2=O)CC1 [BMY-7378] | – | – | – | 33.1 | 708 | – | – | 0.372

Continued, values first:

Row | Kb [1] [nM] | Kb [2] [nM] | Kb [3] [nM] | Kb [4] [nM] | Ki [5] [nM] | Ki [6] [nM] | Ki [7] [nM] | Ki [8] [nM] | Compound
6 | 178 | 91.2 | 288 | 110 | 12.3 | 17 | 0.513 | 6.31 | COc1cccc(OC)c1OCCNCC1Cc2ccccc2C(c2ccccc2)C1 (stereo not drawn)
7 | 1.32 | 0.275 | 1.12 | 28.8 | 0.0398 | 0.0891 | 0.0501 | 6.46 | COc1cccc(OC)c1OCCNC[C@@H]1C[C@H](c2ccccc2)c2ccccc2O1
8 | 58.9 | 16.6 | 33.9 | 67.6 | 2.82 | 3.63 | 0.398 | 10.7 | COc1cccc(OC)c1OCCNCCOc1ccccc1Cc1ccccc1
9 | 6.17 | 17.4 | 4.9 | 155 | 1.15 | 0.437 | 0.0891 | 15.1 | COc1cccc(OC)c1OCCNCC1CC(c2ccccc2)c2ccccc2S1 (stereo not drawn)
